# NTR1 ag: agonists of human NTR1, primary screen, imaging, U2OS cells, beta-arrestin-GFP, high content. NTR1-U2OS beta-arrestin-GFP spot imaging, agonist mode. Neurotensin receptor type 1 (Homo sapiens), P30989. hit rate 0.17% among 330,000. AID 493036, 2011. activation, % at 20 µM;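 active = activation at or above 40% of the spot to cytoplasm intensity ratio, with at least 20 cells analyzed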;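 also: 0% = DMSO without peptide and 100% = 100 nM NTR1 peptide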
# Target sequence (P30989 whole entry, looked up): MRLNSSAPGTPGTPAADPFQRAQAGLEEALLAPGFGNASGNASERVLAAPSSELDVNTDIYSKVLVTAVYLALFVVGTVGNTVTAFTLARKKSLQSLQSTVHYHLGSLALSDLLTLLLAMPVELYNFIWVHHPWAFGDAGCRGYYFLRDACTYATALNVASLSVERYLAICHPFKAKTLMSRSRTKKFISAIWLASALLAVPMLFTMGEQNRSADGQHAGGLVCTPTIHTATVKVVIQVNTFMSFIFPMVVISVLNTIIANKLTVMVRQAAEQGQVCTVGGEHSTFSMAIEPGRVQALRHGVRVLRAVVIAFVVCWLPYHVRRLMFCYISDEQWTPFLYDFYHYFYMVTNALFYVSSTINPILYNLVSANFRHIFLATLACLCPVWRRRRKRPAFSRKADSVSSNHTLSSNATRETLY
# TAG inh: inhibitors of triacylglycerol accumulation, primary screen, cell-based, uHTS, fluorescence, H9c2; H9c2 cells, Nile Red lipid (TAG) fluorescence; cells loaded with 200 µM oleic acid; inhibition, % at 12.5 µM; hit rate 0.66% among 230,000;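 active = pattern-corrected inhibition of lipid staining of at least 50% with the nuclear-stain viability signal not falling by more than 50%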;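 also: 0% = DMSO wells and 100% = triacsin C control wells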
# TbMetRS inhib: T. brucei MetRS inhibitors, primary screen, biochemical, luminescence; methionyl-tRNA synthetase (Trypanosoma brucei brucei); purified T. brucei MetRS, ATP depletion, Kinase-Glo luminescence; hit rate 0.4% among 360,000; AID 624268, 2012; inhibition, % at 11.9 µM;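 active = inhibition above a per-plate cutoff of the control wells' mean inhibition plus 3 SD, cut at about 5.5% in these data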;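 also: 0% = DMSO wells median and 100% = median of wells with control inhibitor compound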
#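 Measured by: Kinase-Glo luciferase luminescence reporting remaining unconsumed ATP. Material: purified T. brucei MetRS enzyme. Doses: 11.9 µM compound single dose, 0.9% DMSO. Medium: HEPES buffer containing pyrophosphatase, BSA, spermine, DTT. Times: 15 min preincubation, 2 h reaction, all 25 °C. Reagent: methionine, ATP and bulk E. coli tRNA.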
# aDG glyco up: activators of alpha-DG glycosylation, primary screen, uHTS, Pro5-aDG cells, AlphaScreen; activation, % at 10 µM; alpha-DG glycosylation AlphaScreen (IIH6); 0% Pro5, 100% B10-LARGE cell signal; AID 624168, 2012; hit rate 0.22% among 360,000;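 active = activation of at least 8% versus controls, or a plate z-score of at least 8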;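 also: Pro5 are CHO cells carrying HIG-tagged alpha-DG that lacks glycosylation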
# MC4R ag barr: MC4R agonists recruiting beta-arrestin, primary screen, cell-based, luminescence, agonist arm of biased-ligand search | hit rate 0.98% among 360,000 | activation, % at 8.9 µM | U2OS MC4R beta-arrestin complementation; percent of melanotan II response, DMSO zero;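 active = activation above a per-plate cutoff, the mean activation of sample wells on that plate plus 3 SD, cut at about 8% in these data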
# Target sequence (P32245 whole entry, looked up): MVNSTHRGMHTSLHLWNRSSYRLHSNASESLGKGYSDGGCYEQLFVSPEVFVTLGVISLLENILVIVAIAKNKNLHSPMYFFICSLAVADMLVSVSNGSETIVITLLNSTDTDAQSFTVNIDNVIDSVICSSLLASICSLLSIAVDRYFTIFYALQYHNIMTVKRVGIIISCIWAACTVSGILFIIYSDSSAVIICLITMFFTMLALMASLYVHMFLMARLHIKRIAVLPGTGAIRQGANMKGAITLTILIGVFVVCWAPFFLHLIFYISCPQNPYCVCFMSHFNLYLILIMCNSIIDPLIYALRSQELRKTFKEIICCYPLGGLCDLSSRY
# MC4R antagonist: MC4R antagonists of cAMP signaling, primary screen, cell-based, TR-FRET, antagonist arm of biased-ligand search; MC4R-expressing cells, MTII-stimulated cAMP, LANCE TR-FRET; inhibition, % at 6.5 µM; AID 540295, 2011; hit rate 0.48% among 360,000;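 active = inhibition above its plate's cutoff, the mean of tested wells on that plate plus 3 SD, cut at about 29% in these data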;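 also: 0% = Melanotan II alone and 100% = Melanotan II plus saturating MCL0020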
#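 Test system: U2OS cells stably expressing human melanocortin 4 receptor (MC4R); also added: Melanotan II challenge; compound: 6.5 µM single dose; timing: 30-min compound preincubation, 1-h Melanotan II challenge, 1-h detection, room temperature; signal: Eu-cAMP/anti-cAMP TR-FRET, emission 671 nm; repeats: one well per compound, no replicates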
# U2OS cAMP counter: nonselective cAMP signaling inhibitors, parental cells, counter-screen for MC4R biased antagonist project, cell-based, TR-FRET, U2OS, forskolin, triplicate. shares compounds with MC4R antagonist. LANCE TR-FRET. inhibition, % at 6.5 µM. hit rate 26% among 1,600. AID 602193, 2012;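 active = mean inhibition over triplicates above the low-control well mean plus 3 SD, set per campaign, cut at about 13% in these data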;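 also: signal is single emission at 671 nm which falls as cellular cAMP rises; 0% = forskolin-stimulated wells and 100% = buffer without forskolin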
# MC4R cAMP antag: MC4R cAMP antagonists, retest, confirmation, cell-based, TR-FRET. inhibition, % at 6.5 µM. shares compounds with MC4R antagonist. hit rate 27% among 1,600. MC4R-expressing cells, MTII-stimulated cAMP; in the data active = inhibition above about 29%;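 also: 0% = agonist stimulated wells alone and 100% = agonist stimulated wells plus saturating reference antagonist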
# MC4R barr conf: MC4R beta-arrestin agonists, retest, confirmation, cell-based, luminescence, U2OS. U2OS MC4R beta-arrestin recruitment; scaled DMSO 0%, Melanotan II 100%. AID 602192, 2012. shares compounds with MC4R ag barr. hit rate 31% among 2,400. activation, % at 8.9 µM;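 active = mean activation across replicates above the hit cutoff set in the earlier primary screen, cut at about 8% in these data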
# MOR DOR agonist: agonists of MOR-DOR heterodimerization, counter-screen for MC4R biased agonist project, cell-based, luminescence; hit rate 5.8% among 2,400; shares compounds with MC4R ag barr; activation, % at 9.2 µM; U2OS PathHunter beta-arrestin, beta-gal luminescence; percent of deltorphin B response, DMSO zero;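 active = mean activation across replicates exceeds the hit threshold derived in the earlier primary screen, cut at about 18% in these data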;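 also: 100% = deltorphin B at 0.9 µM final and 0% = DMSO alone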
# Active calls of the source: *; · = no result shown; ! = not confirmed by another sample. Shown are actives, neighbours in structure and some others; about 2.4% of the full set was active somewhere.
SMILES,NTR1 ag,TAG inh,TbMetRS inhib,aDG glyco up,MC4R ag barr,MC4R antagonist,U2OS cAMP counter,MC4R cAMP antag,others
O=C(NCc1cccnc1)c1cc(C2CCCN(S(=O)(=O)c3cccc4cccnc34)C2)on1 (centres undefined),·,-9.4,-0.5,-0.3,1.0,-1.2,·,·,
O=C(Cc1ccc(Cl)cc1)c1c[nH]c(C(=O)NCc2cccnc2)c1,-1.0,4.7,0.6,-0.1,-2.1,32.2*,1.9,1.3,
CCN1CCN(Cc2ccc(NC(=O)c3ccc(C)c(NC(=O)c4nccn4C)c3)cc2C(F)(F)F)CC1,1.0,-6.2,-0.2,1.3,0.1,-5.2,·,·,
CC(C)Cc1nnc(NC(=O)CCC(=O)Nc2ccccc2)s1,1.0,·,0.0,0.9,-2.1,15.4,·,·,
C(=C\c1ccccc1)/CN1CCN(C(c2cccs2)c2nnnn2-c2ccc3c(c2)OCCO3)CC1 (centres undefined),·,·,-0.2,-0.5,·,·,·,·,
COc1ccc(C(NC(=O)c2c(F)c(F)c(F)c(F)c2F)c2ccccc2)cc1 (centres undefined),2.0,·,0.7,2.6,0.3,72.2*,56.9*,87.9*,
CC1(C(=O)Nc2cccc(C#N)c2)CCN1C(=O)C1(c2ccccc2)CC1 (centres undefined),·,-35.4,-0.2,-0.1,-1.3,-1.9,·,·,
Cc1nc(-[n+]2nc(-c3ccncc3)nn2-c2ccccc2)sc1C,·,·,-3.6,-0.4,·,·,·,·,
COc1cc(NCC2COc3c(ccc(OC)c3OC)C2=O)c([N+](=O)[O-])cc1OC (centres undefined),·,·,-0.7,-0.2,·,·,·,·,
CC(=O)c1cccc(NC(=S)NC(=O)c2ccc(C)cc2Cl)c1,-0.2,·,-0.2,-0.2,-2.5,0.0,·,·,
CS(=O)c1nc(-c2ccc(Br)cc2)cc(-c2ccccc2)c1C#N (centres undefined),65.6*,·,-1.1,-0.4,1.3,57.0*,12.3,65.7*,
CCn1c(C)nnc1SCC(=O)Nc1cccc(Cl)c1,-0.3,2.4,-0.9,-0.1,-2.0,-2.0,·,·,
Cc1cc(C)n2nc(C(=O)NNC(=O)c3ccc(Cl)cc3)nc2n1,0.3,0.0,-0.6,-0.2,-1.5,35.8*,0.0,2.7,
Cc1nn(-c2ccccc2)nc1C(=O)Nc1cccc(C(=O)NC2CC2)c1,·,15.1,-0.6,-0.3,0.6,12.1,·,·,
Cc1cccc(C(=O)Oc2ccc(/C=N/NC(=O)c3ccccc3O)cc2)c1,21.8,·,-0.1,-0.1,4.5,2.7,·,·,
Cc1cccc(C)c1-n1cccc1/C=C1\SC(=S)N(c2cccc(C(=O)O)c2)C1=O,3.9,5.3,0.5,1.8,20.3*,37.2*,-3.2,-13.8,MC4R barr conf=19.9*;MOR DOR agonist=2.1
COc1ccc(Cl)cc1-c1n[nH]c(=S)o1,-3.0,-0.5,-0.3,-0.1,-1.3,71.9*,45.3*,78.0*,
COc1ccc2[nH]c(C(=O)Nc3ccc(F)cc3Br)cc2c1,-1.1,4.3,-0.9,0.7,25.5*,28.6*,21.3*,19.8,MC4R barr conf=0.7;MOR DOR agonist=4.8
COc1ccc(Br)cc1C(=O)NC(=S)Nc1ccc(Cl)c(C(=O)O)c1,1.9,-3.6,-0.8,-0.4,0.1,7.1,·,·,
CC(c1ccco1)N(C(=O)c1cc(Cl)cc(Cl)c1)c1ccccn1 (centres undefined),1.5,·,-0.8,0.1,-1.4,6.8,·,·,
O=C(Nc1nc2ccccc2s1)c1ccc2sc([C@H]3C[C@H](O)[C@@H](CO)O3)nc2c1,·,-2.6,-0.2,-0.3,1.2,16.6,·,·,
COc1ccc(N2C(=O)c3ccccc3NC(=O)C2C(=O)Nc2ccc(N3CCOCC3)cc2)cc1 (centres undefined),·,·,-0.3,0.1,·,·,·,·,
Cc1ccc(NC(=O)C2(C)CCN2C(=O)Cc2ccc(C(C)C)cc2)cc1 (centres undefined),·,-14.7,-0.3,0.1,0.5,10.7,·,·,
CC/C(=N/Nc1cccc(Cl)c1)c1cnnc(SC)n1,4.8,·,-1.3,-0.4,0.4,-6.7,·,·,
CCOC(=O)c1cc(-c2csc(N/N=C/c3ccccc3Cl)n2)on1,2.8,9.5,-0.8,-0.1,21.9*,39.6*,14.2*,71.0*,MC4R barr conf=12.9*;MOR DOR agonist=4.9
SMILES,NTR1 ag,TAG inh,TbMetRS inhib,aDG glyco up,MC4R ag barr,MC4R antagonist,U2OS cAMP counter,MC4R cAMP antag,others
Cc1ccccc1NC(=O)Cc1nc(COC(=O)/C=C/c2ccc(F)cc2)cs1,·,16.5,-0.6,-0.1,0.3,4.2,·,·,
CCC(=O)N(Cc1cc(=O)[nH]c2ccccc12)c1ccccc1,-0.6,-6.3,-0.2,0.0,-0.7,5.7,·,·,
Nc1c(S(=O)(=O)c2ccccc2)c2nc3ccccc3nc2n1/N=C/c1cccc(O)c1,21.1,5.3,-0.9,-0.6,16.6*,34.8*,1.5,13.0,MC4R barr conf=10.4*;MOR DOR agonist=7.7
CC1=C(C(=O)N2CCOCC2)CC(CC(=O)NCCCN(C)C)C(=O)N1Cc1ccc(F)cc1 (centres undefined),·,·,0.2,0.0,·,·,·,·,
COc1ccc(-c2oc3ccc(N4CCOCC4)cc3c2C#CC2(O)CCCCC2)cc1,25.1,6.6,-0.3,2.1,18.9*,33.0*,5.9,19.9,MC4R barr conf=15.0*;MOR DOR agonist=4.9
CCCCCCCCCCCCCCCC[n+]1cccc(C(=O)N(CC)CC)c1,7.7,58.6*!,-0.5,0.9,13.1*,28.8*!,6.6,49.8*,MC4R barr conf=23.0*;MOR DOR agonist=4.1
CC1=NN(c2ccccc2)C(=O)/C1=C\c1cn(-c2ccccc2)nc1C,6.7,0.5,0.9,0.6,3.5,28.5*,5.1,6.4,

# Screening results (PubChem BioAssay)
